According to ChEMBL document CHEMBL3352255, “Tailor-made fluorescent trilobolide to study its biological relevance” (J Med Chem, 2014):
The source made the active and inactive calls. The calls are words filed in the database; no cut-off is given here.

Columns and labels:
[1] = species: Rattus norvegicus; experiment: Induction of TNFalpha production in rat peritoneal cells at 10 uM after 24 hrs using by ELISA; format: functional, cell-based
How it was run: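 Rat peritoneal cells exposed to compounds at 10 μM for 24 h; secreted TNF-α quantified by ELISA; LPS (1000 pg·mL−1) and parent trilobolide (1 μM) as positive controls; mean ± SEM of two independent experiments, n = 4, compared with untreated cells.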

[2] = test system: LNCaP; experiment: Cytotoxicity against human LNCAP cells after 72 hrs by WST-1 assay; format: functional, cell-based
How it was run: (§1)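 Dark cytotoxicity (no light exposure) by WST-1 tetrazolium-to-formazan conversion reflecting metabolic activity; compounds tested at concentrations up to 50 μM for 24, 48 or 72 h; IC50 taken as concentration giving 50% inhibition of cell viability.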

[3] = test system: LNCaP; experiment: Cytotoxicity against human LNCAP cells after 24 hrs by WST-1 assay; format: functional, cell-based; how it was run: as §1
[4] = test system: HT-29; experiment: Cytotoxicity against human HT-29 cells after 24 hrs by WST-1 assay; format: functional, cell-based; settings: HT-29, 24 h; how it was run: as §1
[5] = test system: U2OS; experiment: Cellular uptake in human U2OS cells at 2 uM after 0.5 to 24 hrs by fluorescence microscopy; format: ADME, cell-based
How it was run: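 U-2 OS live cells were imaged by fluorescence microscopy across a range of conjugate concentrations and time points from 0.5 to 24 h. The intracellular signal plateau was then assessed.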

[6] = Cellular uptake in Endoplasmic reticulum of human PC3 cells at 1 uM after 1 hr by fluorescence microscopy; format: ADME, cell-based; settings: pc-3, 1 h
How it was run: (§2)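 Live-cell fluorescence microscopy of cells exposed to Bodipy-labelled conjugates at 1 μM for 1 h. ER was co-stained with ER-Tracker Blue-White DPX (100 nM, 20 min) to check colocalisation. A Bodipy dye-only stain served as control.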

[7] = test system: C2C12; experiment: Cellular uptake in mouse C2C12 cells at 1 uM after 20 mins by fluorescence microscopy; format: ADME, cell-based; settings: c2c12, 20 min
How it was run: (§3)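 Uptake into living cells was followed by fluorescence microscopy at 10, 20 and 40 min and at 1, 3, 5 and 24 h. Green-emitting Bodipy conjugates were given at 1 μM. A Bodipy dye-only stain served as control for dye-driven localisation.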

[8] = test system: MCF7; experiment: Cytotoxicity against human MCF7 cells after 48 hrs by WST-1 assay; format: functional, cell-based; settings: MCF7, 48 h; how it was run: as §1
[9] = Cellular uptake in Endoplasmic reticulum of human LNCAP cells at 1 uM after 1 hr by fluorescence microscopy; format: ADME, cell-based; how it was run: as §2
[10] = test system: U2OS; experiment: Cellular uptake in human U2OS cells at 1 uM after 40 mins to 24 hrs by fluorescence microscopy; format: ADME, cell-based; how it was run: as §3
[11] = Cytotoxicity against rat peritoneal cells assessed as reduction in cell viability at 40 uM after 24 hrs by WST-1 assay
[12] = test system: LNCaP; experiment: Cellular uptake in human LNCAP cells at 1 uM after 40 mins to 24 hrs by fluorescence microscopy; format: ADME, cell-based; how it was run: as §3
[13] = test system: HeLa; experiment: Cellular uptake in human HeLa cells at 1 uM after 20 mins by fluorescence microscopy; format: ADME, cell-based; how it was run: as §3
[14] = Cellular uptake in mitochondria of human U2OS cells at 1 uM after 10 to 40 mins by fluorescence microscopy; format: ADME
How it was run: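 Live cells were treated with 1 μM Bodipy conjugates for at least 40 min and then co-stained with MitoTracker Red FM (100 nM, 10 min). Imaging by fluorescence microscopy assessed colocalisation with the green signal and the state of the mitochondrial network.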

[15] = test system: MCF7; experiment: Cytotoxicity against human MCF7 cells after 24 hrs by WST-1 assay; format: functional, cell-based; settings: MCF7, 24 h; how it was run: as §1
[16] = Cellular uptake in HEK293T cells at 1 uM after 40 mins to 24 hrs by fluorescence microscopy; format: ADME, cell-based; settings: human, hek-293t; how it was run: as §3
[17] = test system: HeLa; experiment: Cellular uptake in human HeLa cells at 1 uM after 40 mins to 24 hrs by fluorescence microscopy; format: ADME, cell-based; how it was run: as §3
[18] = test system: C2C12; experiment: Cellular uptake in mouse C2C12 cells at 1 uM after 40 mins to 24 hrs by fluorescence microscopy; format: ADME, cell-based; settings: c2c12, 1 µM; how it was run: as §3
[19] = test system: A549; experiment: Cellular uptake in human A549 cells at 1 uM after 40 mins to 24 hrs by fluorescence microscopy; format: ADME, cell-based; settings: a549, 1 µM; how it was run: as §3

Row | SMILES | Activity [1] | IC50 [2] [µM] | IC50 [3] [µM] | IC50 [4] [µM] | Drug uptake [5] | Drug uptake [6] | Drug uptake [7] | IC50 [8] [µM] | Drug uptake [9] | Drug uptake [10] | Activity [11] | Drug uptake [12] | Drug uptake [13] | Drug uptake [14] | IC50 [15] [µM] | Drug uptake [16] | Drug uptake [17] | Drug uptake [18] | Drug uptake [19]
1 | C/C=C(/C)C(=O)O[C@@H]1C[C@H]2C(=C1C)[C@@H]1OC(=O)[C@@](C)(O)[C@@]1(O)[C@@H](OC(=O)CCOCCOCCOCCOCCn1cc(COc3ccc(C4=C5C=CC=[N+]5[B-](F)(F)n5cccc54)cc3)nn1)C[C@]2(C)OC(C)=O | Active | 20.5 | 7.4 | > 50 | Active | Active | Active | 6.3 | Active | Not Active | Non-toxic | Active | Active | Not Active | 7.4 | – | – | – | –
2 | C/C=C(/C)C(=O)O[C@@H]1C[C@H]2C(=C1C)[C@@H]1OC(=O)[C@@](C)(O)[C@@]1(O)[C@@H](OC(=O)CCCCn1cc(COc3ccc(C4=C5C=CC=[N+]5[B-](F)(F)n5cccc54)cc3)nn1)C[C@]2(C)OC(C)=O | – | > 50 | 12.7 | > 50 | Active | Active | Active | 12.8 | Active | Not Active | – | Active | Active | Not Active | > 50 | Active | Active | Active | Active
